# Bioassay records (PubChem BioAssay)
# A selection: hits, their analogues and other compounds. The true share with any hit is near 4.9%.
# NF-kB expr up: activators of NF-kB expression in neurons, primary screen, cell-based, HTS | human neuronal cells, NF-kB reporter expression; active compounds read high | fold change at 12.5 µM | 190,000 tested, 1.6% active; in the data active = fold change above about 3.3
# APP 5'UTR act: activators of APP 5'UTR luciferase reporter, primary screen, SH-SY5Y cells. AID 1276, 2008. 190,000 tested, 1% active. activation, % at 2 µM. SH-SY5Y APP 5'UTR luciferase reporter, luminescence; zero percent = DMSO vehicle wells;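 active = activation above a set limit, based on mean plus 3 SD of controls, cut at about 140% in these data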
# STAT3 act: IL-6 driven STAT3 reporter potentiators, primary screen, U3A cells, luciferase, luminescence, MLSCN library | AID 871, 2007 | 190,000 tested, 0.91% active | IL-6 STAT3-luciferase reporter; 100% = signal with IL-6 EC80 alone | activation (% of control), % at 5.6 µM;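 active = activation above the screen-wide mean of compound activation plus 3 SD, cut at about 130% in these data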
#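 Material: STAT3-luciferase reporter U3A cells. Controls: IL-6-treated wells, 100% activation. Read-out: % activation versus median of IL-6-stimulated wells. Probe or stimulus: IL-6 stimulus at 33 ng/mL final. Timing: compound 1 h, then IL-6 6 h at 37 °C. Signal: reporter luminescence signal.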
# STAT3 blocker: IL-6 driven STAT3 reporter inhibitors, primary screen, U3A cells, luciferase, luminescence, MLSCN library; IL-6 STAT3-luciferase reporter; host cell line lacks STAT1; AID 862, 2007; 190,000 tested, 0.89% active; inhibition, % at 5.5 µM;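 active = inhibition above the mean inhibition across all screened compounds plus 3 SD, cut at about 44% in these data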
# STAT1 act: STAT1 signaling activators, primary screen, cell-based, HTS, luciferase reporter | NIH 3T3 STAT1-luciferase reporter, IFN-gamma, luminescence; 100% = IFN-gamma alone, no compound | activation (% of control), % at 5.5 µM | 200,000 tested, 2.6% active | AID 932, 2007;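 active = activation above the screen-wide mean activation plus 3 SD, cut at about 130% in these data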
# STAT1 blocker: STAT1 signaling inhibitors, primary screen, cell-based, HTS, luciferase reporter. 200,000 tested, 0.35% active. AID 920, 2007. NIH 3T3 STAT1-luciferase reporter, IFN-gamma, luminescence. inhibition, % at 5.5 µM;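 active = inhibition above a set limit, the mean inhibition across all tested compounds plus 3 SD, cut at about 34% in these data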
# Hits are given with their value; 0 = inactive; - = no result shown.
SMILES,NF-kB expr up,APP 5'UTR act,STAT3 act,STAT3 blocker,STAT1 act,STAT1 blocker
O=C(Nc1ccc2c(c1)OCO2)c1cnccn1,0,0,0,0,130,0
CCn1c(C2CCN(Cc3ccccc3)CC2)n[nH]c1=S,0,154,0,0,0,0
Cc1ccc(-c2nn(-c3ccccc3)cc2/C=N/NC(=O)c2ccncc2)o1,0,158,0,0,0,0
Cc1cc(NC(=O)c2ccc(Cl)cc2)c(C)cc1O,0,0,0,0,0,0
Fc1cc(F)c2nc(N3CCCC3)sc2c1,0,0,0,0,131.3,0
COc1ccc(C(=O)O/N=C(\N)c2ccccc2)c(OC)c1,0,188,0,76,0,34
COc1ccc(C(=O)Nc2ccc(Cl)cn2)cc1Cl,0,0,0,0,140,0
Cc1ccc(/C=N/NC(=O)c2csc3c2CCCC3)cc1,3.8,0,0,0,0,0
CC(C)n1c(-c2ccco2)csc1=Nc1cccnc1,0,0,135,0,0,0
CN(c1ccccc1)P(=O)(N(C)c1ccccc1)N(C)c1ccccc1,0,0,0,0,0,0
CCn1c(O)c(/C=C2\C=Nc3ccccc32)sc1=Nc1ccc(C)cc1,0,0,0,0,0,0
COc1ccc(NC(=O)c2ccc3c(c2)OCO3)cc1Cl,5,138,0,0,0,0
Fc1cccc(Cc2noc(CN3CCC(c4ccncc4)CC3)n2)c1,0,0,0,0,0,0
Nc1nc(CN2CCCCCC2)nc(Nc2ccccc2)n1,0,0,0,0,0,0
Cc1ccc(Cn2ccc(=O)c(OCc3c(Cl)cccc3Cl)c2C)cc1,0,0,0,0,0,0
Cc1ccc(-c2nc(C)c(C(=O)O)s2)cc1,0,143,0,0,135,0
O=C(CSc1ccc2ccccc2n1)c1ccc2c(c1)OCO2,0,0,0,0,134.1,0
CCCC(=O)Nc1cnc(NC(=O)c2cccc(F)c2)cc1C,0,173,0,0,0,0
Cc1sc2nc3ccc(N4CCCC4)nn3c(=O)c2c1C,0,0,-,-,0,0
Cc1cc(C(=O)CSc2nnc(-c3cccs3)n2Cc2ccccc2)c(C)n1C,0,0,0,0,0,0
CC(=O)C(/C=N/c1ncc(C(F)(F)F)cc1Cl)=C(\C)O,0,0,0,0,0,0
COCCCN=C1NN=C(c2cc(C)n(Cc3ccco3)c2C)CS1,0,0,0,0,0,0
COc1ccccc1-c1noc(-c2cccs2)n1,3.8,0,0,0,130,0
O=C(CSc1nc2ccccc2c(=O)[nH]1)c1ccc(O)c(O)c1,0,0,0,0,0,0
Cc1ccc(Cl)cc1NC(=S)N(Cc1ccccc1)Cc1cccnc1,0,0,0,0,0,0
SMILES,NF-kB expr up,APP 5'UTR act,STAT3 act,STAT3 blocker,STAT1 act,STAT1 blocker
c1ccc2c(CNc3ccc(CNc4ncn[nH]4)cc3)cccc2c1,0,0,0,0,0,0
O=C(CC1(O)C(=O)N(C/C=C/c2ccccc2)c2ccccc21)c1ccccn1 (configuration not stated),3.75,0,0,0,0,0
O=C(Nc1ccccc1C(=O)N1CCOCC1)c1ccc(F)cc1,0,0,0,0,0,0
COc1cc(NC(=O)C(C)C)ccc1NC(=O)c1ccco1,0,0,0,0,134.5,0
COc1ccc(/C=N/NC(=O)COc2ccccc2-c2ccccc2)cc1,5.3,0,0,0,0,0
C/C(=N/NC(=O)c1ccoc1C)c1ccc(NC(=O)c2ccncc2)cc1,0,0,0,0,143.4,0
CCN(CC)CCn1c(NC(=O)c2ccc(Cl)cc2)nc2ccccc21,0,0,135.6,0,0,0
O=C(/C=C/c1ccco1)Nc1cccnc1,-,0,0,0,0,0
CCS(=O)(=O)Nc1ccc(-c2nc3cccnc3s2)cc1,0,197.3,-,-,0,0
O=C(Nc1ccc(C(F)(F)F)cc1)c1cnc(N2CCN(c3ccccn3)CC2)c2ccccc12,0,0,0,0,0,0
COc1c2ccccc2c(OC)c2ccccc12,0,0,0,0,0,0
N#C/C(=C(/O)CCl)c1nc2ccccc2[nH]1,0,0,134.4,0,0,0
COc1cc(C(=O)OCC(=O)NCCN2C(=O)CSC2=O)ccc1OCc1c(C)noc1C,0,0,0,0,0,0
CC(=O)c1ccc2c3c(cccc13)C(=O)N(CCc1ccccc1)C2=O,0,0,182.7,0,132.4,0
C=CCSc1nnc(-c2ccc(Cl)cc2Cl)o1,7.5,159,0,0,0,0
O=C(O)C(=O)/C(=C\c1ccccc1)c1ccc2ccccc2n1,0,0,169,0,144,0
CC(C)c1nnc(NC(=O)C2CCN(S(=O)(=O)c3ccc(-n4cnnn4)cc3)CC2)s1,0,0,0,0,0,0
COc1ccc2[nH]c3c(NCCC4=CCCCC4)ncnc3c2c1,0,0,0,0,0,0
COc1ccc(OC)c(Cc2nnc(CCC(=O)N3CCCCC3c3nccs3)o2)c1 (configuration not stated),0,0,0,0,134,0
CC(C)(C)N1CSC(=S)N(Cc2ccccc2)C1,4.47,0,0,0,0,0
Cc1cc(SCC(=O)OCC(=O)NCC2CCCO2)c(C)cc1Br (configuration not stated),0,0,0,0,0,0
COc1ccc(NS(=O)(=O)c2ccc(O)c(NC(=O)c3ccc(S(=O)(=O)N4CCCCCC4)cc3)c2)cc1,0,0,0,0,0,0
O=C(Nc1ccc(N2CCCC2)cc1)c1ccccc1F,0,136.9,0,0,148.9,0
CN=C(c1ccco1)n1c(=S)nc(-c2ccco2)n(C)c1=S,0,0,134.9,0,0,0
CCOC(=O)c1c(C)oc2c1c(C(c1cccnc1)N1CCOCC1)c(O)c1ccccc12 (configuration not stated),3.6,0,133,0,0,0
SMILES,NF-kB expr up,APP 5'UTR act,STAT3 act,STAT3 blocker,STAT1 act,STAT1 blocker
CC(C)CCOC(=O)C1C(c2ccccc2)C(C(=O)O)C1c1ccccc1 (configuration not stated),0,0,0,0,0,0
COc1ccc(N=C2C(=Nc3ccc(OC)cc3)N(c3ccccc3)C(=S)N2C(=O)c2ccc(Cl)cc2)cc1,6.79,0,0,0,0,0
Cc1ccc(C(=O)Cn2cnc3ccccc3c2=O)cc1C,3.33,0,0,0,137.7,0
COc1ccc(C)cc1NC(=S)NC(C)c1ccc(OC)c(OC)c1 (configuration not stated),0,0,0,0,0,0
CCN(CC)c1ccc(NC(=O)c2cccnc2)c(C)c1,0,0,0,0,0,0
CC1CCCC(C)N1C(=O)CSc1nc2ccccc2s1 (configuration not stated),0,0,133.4,0,0,0
CCC(=O)Nc1cc(C(=O)OCC(=O)c2ccccc2)ccc1C,0,0,0,0,144,0
